rRNA inh HTS: selective bacterial rRNA inhibition in E. coli. E. coli WT GFP vs humanized-ribosome RFP mutants, fluorescence, 24 h; stronger effect = lower value; DMSO median 0, no signal -100. GFP signal change (wild-type ribosome), % (test concentration not listed). hit rate 1.6% among 350,000;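 active = significant combined selectivity score with lowered wild-type GFP, culture density cut under 30%, mutant RFP and density less affected; inactive = any of these conditions unmet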
S100A4 inh HTS: inhibitors of human S100A4 binding to myosin IIA peptide. P26447. S100A4/TAMRA-MyoIIA peptide fluorescence polarization. inhibition, % at 10.7 µM. hit rate 0.14% among 360,000. AID 652163;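 active = mean inhibition of at least 70% across replicates, with every replicate also reaching that level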
Target sequence (P26447 whole entry, looked up): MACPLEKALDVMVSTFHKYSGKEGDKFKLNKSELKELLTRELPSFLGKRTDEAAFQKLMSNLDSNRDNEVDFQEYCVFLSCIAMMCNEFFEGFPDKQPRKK
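Compound dosing: one dose per compound; test system: human S100A4 monomer with TAMRA-labelled myosin IIA peptide; probe or stimulus: TAMRA-labelled myosin IIA heavy-chain peptide probe, 5 nM; medium: HEPES buffer with Ca2+, pH 7.2; schedule: 5 min incubation before reading; benchmarks: neutral control DMSO, positive control TFP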
ERAP1 inh: ERAP1 (human) enzyme inhibition; Q9NZ08; recombinant ERAP1, Leu-AMC fluorescence, 60 min; inhibition, % at 10.7 µM; hit rate 0.15% among 340,000; AID 652197;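 active = mean replicate inhibition of at least 30%, or all replicates individually reaching that 30% level; inactive = mean below 30% and not every replicate reaching it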
PGC1a acetyl inh: lowers PGC1a acetylation signal in U2OS cells; AID 651687; hit rate 0.17% among 350,000; inhibition, % at 15.6 µM; AlphaScreen anti-acetyl-lysine; with virally co-expressed GCN5 acetyltransferase;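 active = every replicate shows inhibition of at least 40%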
ARNT TACC3 PPI: disrupts binding between human ARNT and TACC3; Q9Y6A5; AlphaScreen His-ARNT PAS-B/GST-TACC3 binding, luminescence; TACC3 fragment carries E629A point mutation; hit rate 0.66% among 390,000; inhibition, % at 9.99 µM;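 active = mean inhibition of replicates at least 50% and at least half of replicates each reaching 50%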
Casp6 inh: caspase-6 (human) enzyme inhibition; P55212; purified caspase-6, Z-VEID-R110 cleavage fluorescence; inhibition, % at 12.5 µM; hit rate 0.53% among 350,000; AID 686996;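 active = mean inhibition across replicates at least about 35%, with every replicate also reaching that limit, limit read from the data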
Target sequence (P55212 24-179 limits assumed): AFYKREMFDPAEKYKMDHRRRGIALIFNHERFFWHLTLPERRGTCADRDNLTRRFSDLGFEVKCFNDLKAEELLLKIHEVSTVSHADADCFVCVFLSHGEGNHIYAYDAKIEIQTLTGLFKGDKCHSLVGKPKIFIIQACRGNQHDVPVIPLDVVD
Target sequence (P55212 194-293 limits assumed): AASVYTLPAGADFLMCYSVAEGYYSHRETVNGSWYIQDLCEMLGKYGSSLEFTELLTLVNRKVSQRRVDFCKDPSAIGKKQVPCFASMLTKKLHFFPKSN
Each line names hits and unclear results; the compound was inactive in the other large screens; ! = not confirmed by another sample. Most compounds without a hit are left out; they make up all but 2.4% or so of the library.

CC1=C(C(=O)OC(C)(C)C)C(c2ccc3ccccc3c2)NC(=O)N1C (stereo unspecified)	PGC1a acetyl inh 66
O=C(CP(=O)(c1ccccc1)c1ccccc1)Nc1nc2ccccc2s1	rRNA inh HTS -35.9 (no result: PGC1a acetyl inh)
C[C@@H]1CCCCO[C@H](CN(C)C(=O)NC2CCCCC2)[C@@H](C)CN([C@@H](C)CO)C(=O)c2cc(NC(=O)Nc3ccc(C(F)(F)F)cc3)ccc2O1	S100A4 inh HTS 142.6
CCOC(=O)C1CCCN(S(=O)(=O)c2cccc3nsnc23)C1 (stereo unspecified)	none
COc1cc2c(cc1OC)/C(=C/C(=O)c1ccc(F)cc1)NCC2	Casp6 inh 44.3
C[C@H](CO)N1C[C@H](C)[C@H](CN(C)S(=O)(=O)c2ccc(Cl)cc2)Oc2ccc(NC(=O)CCN3CCOCC3)cc2C1=O	none
COc1ccc(NC(=O)CSc2nn3c(=O)c(C)nnc3s2)cc1	ARNT TACC3 PPI 61.0 (no result: PGC1a acetyl inh)
c1ccc(CCNc2ccc3ncc(-c4cccc5ccccc45)n3n2)nc1	Casp6 inh 57.1 (no result: PGC1a acetyl inh, ARNT TACC3 PPI)
CCCNC(=O)Nc1ccc2c(c1)OC[C@H](C)N(C(=O)c1ccccc1F)C[C@H](C)[C@@H](OC)CN(C)C2=O	none (no result: ARNT TACC3 PPI)
CCN(CC(=O)Nc1ccccc1OC)CC(=O)Nc1c(Cl)ccc(C)c1Cl	rRNA inh HTS -26
Cc1ccccc1NC(=O)CSc1nn2c(=O)c(C)nnc2s1	ARNT TACC3 PPI 51.2
CC(=O)c1cc(C(=O)Nc2ccc3ccccc3c2)c(C)o1	none (no result: PGC1a acetyl inh)
Cc1noc(C)c1S(=O)(=O)N(C)C[C@@H]1Oc2c(NS(=O)(=O)c3cn(C)cn3)cccc2C(=O)N([C@H](C)CO)C[C@H]1C	none
NC(=O)c1ccc(SCC(=O)OCC(=O)N2CCCCC2)c([N+](=O)[O-])c1	none (no result: PGC1a acetyl inh, ARNT TACC3 PPI)
CC1(C(=O)OCC(=O)Nc2nc(-c3ccc(F)c(F)c3)cs2)CC1(Cl)Cl (stereo unspecified)	rRNA inh HTS -28, S100A4 inh HTS inconclusive (no result: PGC1a acetyl inh)
C[C@H](CO)N1C[C@H](C)[C@@H](CN(C)Cc2ccc(C(=O)O)cc2)Oc2ncc(C3=CCCCC3)cc2C1=O	none
CC(C)NC(=O)N(C)C[C@@H]1Oc2c(NC(=O)Nc3ccc(F)cc3)cccc2C(=O)N([C@H](C)CO)C[C@@H]1C	none
Cc1csc(SC(C)c2nc3scc(-c4ccccc4)c3c(=O)[nH]2)n1 (stereo unspecified)	rRNA inh HTS -24 (no result: ERAP1 inh)
Cn1c(=O)c([N+](=O)[O-])c(NCc2ccccc2Cl)c2ccccc21	rRNA inh HTS -29
NC(N)=N/N=C/c1ccc2cccc(OCc3ccccc3)c2n1	none (no result: rRNA inh HTS, PGC1a acetyl inh)
Cc1nnc2sc(SCC(=O)N3CCC(C)CC3)nn2c1=O	ARNT TACC3 PPI 63.3
CN(C)CC(=O)NC[C@H]1N[C@@H](CO)[C@H]1c1ccc(-c2cccc(C#N)c2)cc1	none
CC(=O)N1CC[C@@H]2[C@H](CO)Nc3ccc(C#Cc4cccnc4)cc3[C@@H]21	none
COc1ccc(Oc2ccc(C(F)(F)F)cc2NC(=O)c2ccc(F)cc2)cc1	none
COC(=O)/C(C#N)=C/c1ccc(-c2ccc(S(N)(=O)=O)cc2)o1	rRNA inh HTS -27.2 (no result: ERAP1 inh)
COC(=O)c1ccc2nc(-c3ccc(C)cc3)c(Cc3ccccc3)n2c1	none (no result: PGC1a acetyl inh, ARNT TACC3 PPI)
COc1cccc(Nc2nc(NCCO)nc(N3CCCC3)n2)c1	rRNA inh HTS -25, ARNT TACC3 PPI active (no result: PGC1a acetyl inh)
O=C(O)c1ccccc1NS(=O)(=O)c1cccc(NS(=O)(=O)c2cc(Br)ccc2Br)c1	ERAP1 inh 33
O=C(c1cnccn1)N1CC(=O)N2[C@H](CO)[C@@H](c3ccc(-c4ccc(F)cc4)cc3)[C@H]2C1	S100A4 inh HTS 124.3 (no result: ARNT TACC3 PPI)
c1ccc(CCNc2ccccn2)nc1	none (no result: PGC1a acetyl inh)
Cc1ccc2oc(C(=O)N(CCO)Cc3ccccc3)c(C)c2c1	rRNA inh HTS -17
C[C@H]1CN([C@@H](C)CO)C(=O)Cc2cc(NC(=O)Nc3cccc4ccccc34)ccc2O[C@H]1CN(C)Cc1ccc(C(=O)O)cc1	none
CCSC1=NCCN1C(=O)Cc1ccc(-c2ccccc2)cc1	none
O=C(NCC(=O)N1CC=C(c2ccccc2)CC1)c1ccc(OC(F)F)cc1	none (no result: rRNA inh HTS)
C[C@H](CO)N1C[C@H](C)[C@H](CN(C)Cc2ccc(Cl)c(Cl)c2)Oc2ccc(N(C)C)cc2C1=O	none
Cc1nc(C)n(C(Oc2ccc(Cl)cc2Cl)C(=O)C(C)(C)C)n1 (stereo unspecified)	rRNA inh HTS -18
COc1cc(SC)ccc1C(=O)N1CCN(c2ccccc2F)CC1	rRNA inh HTS -23.8 (no result: PGC1a acetyl inh)
COc1ccc(CC(=O)Nc2nc(-c3ccc(F)c(F)c3)cs2)cc1	none (no result: ARNT TACC3 PPI)
CN(C)S(=O)(=O)c1ccc(-c2csc(N/N=C/c3ccco3)n2)cc1	rRNA inh HTS -20
CC1=C(C(=O)OCc2ccccc2)C(c2ccc3ccccc3c2)NC(=O)N1CCCCCC(=O)O (stereo unspecified)	none (no result: rRNA inh HTS, PGC1a acetyl inh, ARNT TACC3 PPI)
N/C(=N/OC(=O)c1ccccc1Cl)c1nonc1N	rRNA inh HTS -23.5
CCOc1cc(Br)cc(/C=N/NC(=O)c2cccnc2)c1O	ARNT TACC3 PPI 56 (no result: PGC1a acetyl inh)
C[C@H]1CN([C@@H](C)CO)C(=O)c2cc(C#CCc3ccccc3)cnc2O[C@H]1CN(C)C(=O)C1CC1	none (no result: S100A4 inh HTS, ERAP1 inh, ARNT TACC3 PPI, Casp6 inh)
CCCc1ccc(S(=O)(=O)Nc2ccc(C)c(NS(C)(=O)=O)c2)cc1	none
C[C@@H]1CN([C@H](C)CO)C(=O)c2cc(N(C)C)ccc2O[C@@H](C)CCCCO[C@@H]1CN(C)C(=O)NC1CCCCC1	S100A4 inh HTS 104.1
CCOc1c2ccc(C(=O)NCCc3ccc(C)cc3)cc2nn1CC	rRNA inh HTS -24 (no result: ARNT TACC3 PPI)
COc1ccccc1NC(=O)N1CCCCN2[C@@H](CO)[C@H](c3ccc(-c4cccc(F)c4)cc3)[C@@H]2C1	none
COc1ccc(N2C(=O)CC(NNc3ncc(Cl)cc3Cl)C2=O)cc1 (stereo unspecified)	ARNT TACC3 PPI 68.1
O=C(COC(=O)c1cccnc1Cl)Nc1ccccc1OC(F)F	none (no result: PGC1a acetyl inh)
Cc1ccccc1CN1CCN(C(=O)c2cccc3ccccc23)CC1	rRNA inh HTS -22
Cc1cc(-c2onc3ccc(Cl)cc23)ccc1O	rRNA inh HTS -31.4
O=C1c2c(O)ccc(O)c2C(=O)c2c(NCCNCCO)ccc(NCCNCCO)c21	ERAP1 inh 39!, ARNT TACC3 PPI 65 (no result: rRNA inh HTS)
O=C(N[C@H]1CC[C@H](CCNC(=O)C2CCOCC2)O[C@H]1CO)c1ccncc1	none
COc1ccc(/C=C2/SC(=S)N(CC(=O)O)C2=O)cc1OCc1ccc(Cl)cc1	none (no result: PGC1a acetyl inh)
